According to the EternaBench riboswitch data:

System: MS2 coat protein
Test: apparent Kd, MS2 coat protein; higher = weaker binding; RNA-MaP array; FMN 200 µM where present
How it was run: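 The apparent Kd is reported as the median of filtered per-cluster binding-curve fits. To get these curves, designs transcribed by stalled E. coli RNA polymerase on Illumina sequencing-chip clusters were titrated with SNAP-549-labelled MS2 coat protein from 0.7 or 1.5 nM, doubling to 3 µM. Titrations were run without and then with constant ligand in 100 mM Tris-HCl pH 7.5, 80 mM KCl, 4 mM MgCl2, BSA, DTT, yeast tRNA and Tween-20, and green signal was normalised to red-channel RNA signal and control-cluster median Fmax.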

[1] = designed as: OFF switch for flavin mononucleotide, no ligand
[2] = ligand present: flavin mononucleotide, designed as: OFF switch for flavin mononucleotide
[3] = designed as: ON switch for flavin mononucleotide, no ligand
[4] = ligand present: flavin mononucleotide, designed as: ON switch for flavin mononucleotide

Sequence | apparent Kd [1] | apparent Kd [2] | apparent Kd [3] | apparent Kd [4]
AGCAUGUAAGGAUAUGCAACACAGCUUUCAAUCGCUGUGCCGCAGAAGGUACAUGAGGAUCACCCAUGUGCUCC | 85.5 nM | 91.2 nM | – | –
AUAAAAGUGACAUGAGGAUCACCCAUGUGAAUUAGUAGUAGCAGAAGGCACGUGGGAAGACCAAGUGAGGAUAUGUAACUUUAG | – | – | 625 nM | 59.2 nM
AAUUUACAGCUAGGAUAUACAUGAGGAUCACCCAUGUAACGAUCGGAUCUUAUGAUCGUAUCCGUGUAGAAGGAGCAAAUAAGA | 6.46 nM | 6.39 nM | – | –
GCACGAUAUCAGGAUAUGACUAGCUGCGGCUAGUCAGAAGGGAUGACAUGAGGAUCACCCAUGUGAUCACGUGC | 57.6 nM | 78.7 nM | – | –
CUUCAGUCAGGAUAUGUUAAUCUCGCCACUCGGCGAACCGGACAGAAGGGACAUGAGGAUCACCCAUGUUAAAA | 34.7 nM | 19.7 nM | – | –
UGUAUGGACAGAGGAUAUACGGAUAGGAUCUACUAUCUUCUUCAAAUAACAUGAGGAUCACCCAUGUAGAAGGCUGUCCAUACU | 16.1 nM | 35.1 nM | – | –
CGUAACUGCAUAGGAUAUUGAUACAUGAGGAUCACCCAUGUUUUUCGGAUUAUAUAUCUACUUAGCAAGAAGGAUGGAGUUACG | – | – | 7.09 nM | 5.15 nM
UAUUGAUAAUAUUUUAACAUGAGGAUCACCCAUGUCGCUAGACAGGAUAUAUUUUAUUUGUUUAAGUAGAAGGGUCGUAGAUUU | – | – | 200 nM | 152 nM
GCAUUUUAUGCAGGAUAUUGAAUUCGGAUUAAACAAGAAGGGCAUAACAUGAGGAUCACCCAUGUUUUAUAGGUAUCUAUGAAC | 53.1 nM | 116 nM | – | –
GCAGGACAUGAGGAUCACCCAUGUUCAAAAUAUUGAGGAUAUGGAUACGGUAUAUCCGAACCAGAAGGCAACCUGC | – | – | 20.5 nM | 17.1 nM
UCACGGGACUAAGGAUAUACAUGAACUAUUAUUGUAGAAGGUAGAAUGUUAGAUUAUACACUAAACAUGAGGAUCACCCAUGUU | 21.1 nM | 19.6 nM | – | –
GUGUACAGAGGAUAUACAUGAGCUAGGAAACUAGCAACCUCACAUGAGGAUCACCCAUGUAGAAGGCUGUACAC | 32.7 nM | 25.8 nM | – | –
GGAUGACAAAGUCAUCCAAUUCGAACAUGAGGAUCACCCAUGUAGGAUAUGCUUCUCAAAGAGAAGCAGAAGGACAUGUGCUUU | 32.8 nM | 182 nM | – | –
UGCGCUGAGGGAGGAUAUGACAUGAGGAUCACCCAUGUGAUAGGUUUCUUGUCAGAAGGCCCGCAUGUACCAAAUUAGGUUUGU | 94 nM | 126 nM | – | –
UUACUUCAUGAGAAGGACAUGAGGAUCACCCAUGUAGGAUAUCGUGGGAGACUGGUAUUGAAUCUUCGGAUUCAAUACCUGUCU | – | – | 59.7 nM | 9.3 nM
GCAGGAUAAGUCAGGAUAUACCUAUGGAUACAUAGGUAGAAGGGACAUGAGGAUCACCCAUGUUACUCGCCUGC | 12.6 nM | 23.6 nM | – | –
AGGCGACAUGAGGAUCACCCAUGUGAGGAUAUCGAACUCAACUGAGGAGAGAGUAAGGCGAGAAGGCACACAGU | 22.1 nM | 36.4 nM | – | –
CAGCGCUGUUGAGAGGAUAUGCGGUGAUGGACAUGAGGAUCACCCAUGUUAGCGAUAGCAUUACGGUAGAAGGCUCUACAGCUGC | – | – | 18.5 nM | 12.3 nM
AGAUAACACCAGAAGGACAUGAGGAUCACCCAUGUAGGAUAUGGGCAUCACUCGAGAAAGAUACGACCAAAAGGACACGCGAUC | – | – | 85 nM | 10.3 nM
UCUCGACAUGAGGAUCACCCAUGUCAGGAUAUUGUGUUUGAGGUUUUUUACCUUUUGGCAAGAAGGGAUGUGUG | 27.5 nM | 28.9 nM | – | –
GUAGCAUACCGAGGAUAUUCAGGGAAUAAAUAAACAUGAGGAUCACCCAUGUGGCGAAAGCCUAGGGAGAAGGCGGAAUGCUAC | – | – | 83.6 nM | 21.5 nM
AAAAACAGAGGAUAUACAAAAUUAUGACGAAAGUCAUAAAAACAUGAGGAUCACCCAUGUAGAAGGCUGGAAAA | 30.4 nM | 28.9 nM | – | –
AGUGUCAUCGAGAAGGCUUCAACAUGAGGAUCACCCAUGUUGUAAUAUGGGAGGAUAUCGAUGAUACAGCUACGUUUCGUAGCA | – | – | 7 nM | 5.03 nM
GAUACACAUGAGGAUCACCCAUGUGAGGAUAUGCGUACGUUGUCCGUAGGCGACGUGCGCAGAAGGCGCGUGAG | 52.6 nM | 84 nM | – | –
AAGGAGUAAGGAUAUGCUGCUCGUCACUUGCGUGAUGAGUAGCAGAAGGUACAUGAGGAUCACCCAUGUAAAGA | 27.4 nM | 20.1 nM | – | –
GCGAUUUUGUAGAAGGUACGUUAUAAGACAAUGUAAGGAUAUACUGACAUGAGGAUCACCCAUGUAUAAUUAGUUUACAGUCGC | – | – | 7.74 nM | 5.91 nM
GUAGCAUACAGAGGAUAUUCAAAACCGGAAACGGACAUGAGGAUCACCCAUGUGGCGAAAGCCAGGGAGAAGGCUGAAUGCUAC | – | – | 32.8 nM | 14.8 nM
UUAUUAUAUGUAGGAUAUGCAUAUUAUCAUUGUGCAGAAGGACAUGAGGAUCACCCAUGUAUAUUAUUAUUAUAUAUUAUAUAU | 17.5 nM | 18.5 nM | – | –

Sequence | apparent Kd [1] | apparent Kd [2] | apparent Kd [3] | apparent Kd [4]
UCUCGACAUGAGGAUCACCCAUGUCAGGAUAUUGUGUUUUGGGUUUUUUACCUUUUGGCAAGAAGGGAUGUGUG | 23 nM | 22.1 nM | – | –
ACGCGUUGGGAGAAGGUACUUUAAUUAGGUUACACAUGAGGAUCACCCAUGUAAGGAUAUCCCAUCGUGUAAUAUUAUACAGCA | 8.06 nM | 7.39 nM | – | –
GGCGUGUGAGGAUAUCUGAUGUCUAACUUCGGUUAGACAUCAGAGAAGGCACAUGAGGAUCACCCAUGUCCGCC | 67.5 nM | 61.9 nM | – | –
UGAUACUAGGGAGGAUAUGGGAAGAUACAUGAGGAUCACCCAUGUUUAAGAAUGCCGAGAGGCAACUAGAAGGCCCUAGUACCU | – | – | 538 nM | 21.3 nM
GGAGCACACAUUAACAUGAGGAUCACCCAUGUCAAAAGACAUGAGGAUAUGGAUCCGAAAAGGAUCCAGAAGGCAUAGUGCUCC | – | – | 301 nM | 15.7 nM
UUAUUAUAUGUAGGAUAUGCAUAUUGUUAUUAUGCAGAAGGACAUGAGGAUCACCCAUGUAUAUUAUUAUUAUAUAUUAUAUAU | 29.4 nM | 48.8 nM | – | –
AAAUAGUUAGGAUAUACAUGAGGAUCACCCAUGUGGACUUAUGGCGAUUAAUUUAGUGGUAGAAGGGACUCAAA | 53.8 nM | 51.4 nM | – | –
GCAGACGUAGUGAGGAUAUGCUCUACCUCGGUAGAGCAGAAGGCACAUGAGGAUCACCCAUGUGAUUUUUCUGC | 40 nM | 573 nM | – | –
GCACUUACGUUAGGAUAUGUAUCGGAAAACGAUACAGAAGGAAUAUGGGAACAUGAGGAUCACCCAUGUUCCUGAGACGAGUGC | – | – | 69.1 nM | 41.6 nM
CGCUGUCUCGCAGGAUAUGCAUUGGAUUACAAUGCAGAAGGGCGAUUACAUGAGGAUCACCCAUGUGUUGACAGUGAAGAAGAU | – | – | 113 nM | 25.5 nM
AAUAACAGAGGAUAUACUGUUUUAUGUAUUUAUUAUUUUAAACAUGAGGAUCACCCAUGUAGAAGGCUGAAUGA | 23.8 nM | 22 nM | – | –
UGUUAAUUGUAGAAGGGUGACAUGAGGAUCACCCAUGUUCACAUGCGAUUUACGGCGCAUGUUCCACAGGAUAUACAGUUGAGU | – | – | 556 nM | 97.8 nM
GUGACGAAUGUAGGAUAUGCUGAGGAAUACUCAGCAGAAGGACAUGAGGAUCACCCAUGUCAUCCUUAUAAUGAAUAACGUCAC | 13.8 nM | 18.3 nM | – | –
CUAAAUCAUGUAGGAUAUGCAUGGCGAAGCUACGCAGAAGGACAUGAGGAUCACCCAUGUCUCUCCGUCUGGGUACAGACGGAG | 18.9 nM | 120 nM | – | –
CACGGCUUAGGAUAUACAUGAGGAUCACCCAUGUGGGAAAGCCAAGGCGUGGUAAAGUGUAGAAGGAAGAAGGA | 13.4 nM | 14.9 nM | – | –
ACAUGAUAUGUAGGAUAUCACAACAUGAGUUUUAUUAUUGUUAUUUAUGAUUGAGAAGGACAUUUACAUGAGGAUCACCCAUGU | 17.8 nM | 12.3 nM | – | –
CUUCGUAUAGAGGAUAUAGGAUACCUCGGUGUCCUAGAAGGCUGUACAUGAGGAUCACCCAUGUACUUCAGAUC | 11.6 nM | 16 nM | – | –
AUCCUACAUGAGGAUCACCCAUGUGACGCCUCAAUAGGAUAUGCGUGUGCCUUGGCGCAUGCAGAAGGAUUGAAGC | – | – | 285 nM | 48.1 nM
GUGCGGUAGGAGAAGGACGGAGGGUUCUUUUCAUACAUGAGGAUCACCCAUGUAGGAUAUCCUACCUCACGCGGCCUACUACAG | 8.11 nM | 11.4 nM | – | –
UAUUAGUGAGGAUAUGAGUCGUAGAACAAUAGUACUACGUCUCAGAAGGUACAUGAGGAUCACCCAUGUUCCUU | 12.7 nM | 14.4 nM | – | –
AUAUUUUUGUAGAAGGUACGUGAUUAGUCAAAGUAAGGAUAUACUGACAUGAGGAUCACCCAUGUUUUAAUAGUUAACAGUUCU | – | – | 12.9 nM | 8.01 nM
UAGAAUCGAGGAUAUACAUGAGGAUCACCCAUGUGUGGCCAUACUGUGUGGUCGUCAGGUAGAAGGCGAUUAUA | 72.3 nM | 22.6 nM | – | –
UUUUGGUCAGGAUAUUGUUAGUUUAGUUGUUUGUAUUAGUUCGAGAAGGGACAUGAGGAUCACCCAUGUGAUUU | 99.2 nM | 102 nM | – | –
CCGGAGUCAGGAUAUACGAACAUGUCGCCAGAUGUCAAGGUACAUGAGGAUCACCCAUGUAGAAGGGAGGAGAA | 96.1 nM | 56.8 nM | – | –
AAUAACAGAGGAUAUACUGUUUUAUGUGUUUAUUAUUUUGAACAUGAGGAUCACCCAUGUAGAAGGCUGAAUAA | 23.9 nM | 21 nM | – | –
UCGACCAGCGCCAGUCGAACAUGAGGAUCACCCAUGUACUCCAGAAGGCCGCCCAAGAACGGAGUGGAGGAUAUGGAGGUUCUC | – | – | 37.7 nM | 33.2 nM
AUGGUGCAGGUACAGGAUAUGUUGCUCGUAACAUGAGGAUCACCCAUGUACCUAUGAGAUUAAAUGCAGAAGGGUGCACACCAAA | – | – | 538 nM | 20.6 nM
